Assay results: article PMC10408732 (Anesthesia and Analgesia, 2023)
Where two headings read alike, the source gives them in different places.

How the values were obtained:
[1] = biological target: T1, rat α7 nAChR (Rattus norvegicus, UniProt Q05941); test: Two-electrode voltage clamp at rα7 nAChRs expressed in Xenopus laevis oocytes; assay type: cell-based
[2] = same software; cited from earlier work
[3] = system: oxaliplatin-induced neuropathic pain in mice; details: oxaliplatin model; cited from earlier work
[4] = biological target: T1, rat α7 nAChR; details: rα7, same conditions, cited from earlier work
[5] = biological target: T2, human CaV2.2 channel (Homo sapiens, UniProt Q00975); details: cited from earlier work
[6] = system: oxaliplatin-induced neuropathic pain in mice; test: Oxaliplatin-induced neuropathic pain, cold plate test; assay type: in vivo
In short: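 Male CD-1 mice, n = 10/condition, given oxaliplatin 2.4 mg/kg i.p. in 5% glucose, 5 days/week for 2 weeks. On day 15: baseline cold plate, then oral test compound (1, 3, 10 or 30 mg/kg, or a two-compound combination at 30 mg/kg each) in 1% carboxymethyl cellulose. Hind-paw licking latency every 15 min for 60–75 min, 30 s cutoff; mean ± SEM; 1-way ANOVA with Bonferroni.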

[7] = system: mice; test: Rota-rod test; assay type: in vivo
In short: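 Rota-rod, mice n = 5/condition. Test compound 30 mg/kg, single dose (tested right after) or daily for 7 days (tested day 8); vehicle controls. Falls from the rod counted over a 30 s test, every 15 min for 1 h. Mice with <3 or >6 falls in the pretest were excluded.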

[8] = biological target: rat α9α10 nAChR (Rattus norvegicus, UniProt P43144+Q9JLB5); test: Two-electrode voltage clamp at rα9α10 nAChRs expressed in Xenopus laevis oocytes; assay type: cell-based; details: for IC50: Inhibition IC50 (μM), −80 mV
[9] = biological target: T2, human CaV2.2 channel; test: Whole-cell patch clamp recording of CaV2.2 channels expressed in HEK293T cells; assay type: cell-based
In short: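 Human CaV2.2 transiently expressed in HEK293T cells; whole-cell patch clamp at room temperature 24–48 h after transfection. Bath: 10 mM BaCl2, 30 mM TEA-Cl, pH 7.35. Pipette (2–3 MΩ): K-gluconate with 5 mM EGTA, pH 7.2. Ba2+ currents evoked from −80 mV by steps to −10 or −15 mV at 0.1 Hz, in the absence and presence of test compound.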

[10] = system: mice; test: Effect on pain threshold, cold plate test; assay type: in vivo; details: acute or repeated (7 days) 30 mg/kg, P > .05 vs vehicle
[11] = system: mice; test: Effect on pain threshold, hot plate test; assay type: in vivo; details: acute or repeated (7 days) 30 mg/kg, P > .05 vs vehicle
[12] = oxaliplatin-treated mice, 30 mg/kg oral, cold plate test
[13] = acute, single dose 30 mg/kg, counted every 15 min for 1 h, P > .05 vs vehicle
[14] = read-out: inhibition of ACh-evoked currents

T1 sequence (Q05941 23-502): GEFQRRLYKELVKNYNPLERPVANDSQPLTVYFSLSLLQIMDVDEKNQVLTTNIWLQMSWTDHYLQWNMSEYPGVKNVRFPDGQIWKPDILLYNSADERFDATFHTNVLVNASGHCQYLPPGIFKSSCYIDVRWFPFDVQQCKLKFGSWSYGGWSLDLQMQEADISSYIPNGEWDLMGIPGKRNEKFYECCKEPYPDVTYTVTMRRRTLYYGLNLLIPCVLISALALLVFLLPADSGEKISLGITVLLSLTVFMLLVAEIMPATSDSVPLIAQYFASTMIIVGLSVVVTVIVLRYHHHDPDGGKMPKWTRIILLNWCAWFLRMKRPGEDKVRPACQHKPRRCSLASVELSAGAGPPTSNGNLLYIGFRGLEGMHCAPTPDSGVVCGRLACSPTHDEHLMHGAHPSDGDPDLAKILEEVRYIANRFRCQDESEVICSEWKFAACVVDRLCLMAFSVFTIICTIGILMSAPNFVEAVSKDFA
Sequence of rat α9α10 nAChR (P43144 26-479): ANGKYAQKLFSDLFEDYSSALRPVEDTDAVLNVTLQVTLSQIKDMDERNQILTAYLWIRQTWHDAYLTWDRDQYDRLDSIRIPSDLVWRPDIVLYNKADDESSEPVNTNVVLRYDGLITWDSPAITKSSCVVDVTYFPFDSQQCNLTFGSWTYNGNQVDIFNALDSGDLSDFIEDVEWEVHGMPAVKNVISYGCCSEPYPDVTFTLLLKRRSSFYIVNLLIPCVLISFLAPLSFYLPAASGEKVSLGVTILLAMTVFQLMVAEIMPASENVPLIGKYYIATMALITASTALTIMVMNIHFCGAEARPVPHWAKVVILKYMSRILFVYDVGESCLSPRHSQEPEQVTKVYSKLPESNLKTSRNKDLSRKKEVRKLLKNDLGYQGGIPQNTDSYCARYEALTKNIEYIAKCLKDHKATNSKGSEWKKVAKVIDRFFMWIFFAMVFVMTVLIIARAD
Sequence of rat α9α10 nAChR (Q9JLB5 25-447): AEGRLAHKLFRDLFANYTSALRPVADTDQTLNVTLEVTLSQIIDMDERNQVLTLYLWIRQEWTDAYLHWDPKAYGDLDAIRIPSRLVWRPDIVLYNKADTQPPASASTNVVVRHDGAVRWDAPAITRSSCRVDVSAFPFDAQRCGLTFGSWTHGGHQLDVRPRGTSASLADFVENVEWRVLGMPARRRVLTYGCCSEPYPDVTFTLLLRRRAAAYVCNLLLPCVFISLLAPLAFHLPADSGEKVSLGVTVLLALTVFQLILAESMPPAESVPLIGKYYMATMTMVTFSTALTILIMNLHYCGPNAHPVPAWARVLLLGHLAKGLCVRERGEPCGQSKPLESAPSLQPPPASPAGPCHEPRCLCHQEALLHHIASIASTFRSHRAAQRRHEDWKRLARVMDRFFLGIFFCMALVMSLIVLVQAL

Compound `O=C1[O][Pt]2([NH][C@@H]3CCCC[C@H]3[NH]2)[O]C1=O` [Oxaliplatin, reference compound] has an IC50 ([1]; read-out: Inhibition IC50, rα7, agonist ACh 30 µM, −80 mV) of 200 µM and an IC50 ([1]; read-out: Inhibition IC50, rα7, agonist nicotine 25 µM) of 200 µM.
In the case of `Cc1ccc(NC(=O)/C=C/c2ccco2)cc1` [PAM-2, (E)-3-furan-2-yl-N-p-tolyl-acrylamide], the LogBBB [2] is listed as 0.09, the LogP [2] is listed as 2.96 and the “active dose (antinociceptive activity)” value [3] is listed as 3 mg/kg. The IC50 ([4]; read-out: potency at rα7 nAChRs (IC50 as printed)) was 12 µM, the “maximal efficacy at rα7 nAChRs” value [4] was 135% ± 4% and the IC50 [5] was 89 µM.
With `Cc1ccc(NC(=O)/C=C/c2cccs2)cc1` [DM497, (E)-3-(thiophen-2-yl)-N-(p-tolyl)acrylamide] the “activity when administered alone (cold plate test)” value ([6]; mice without oxaliplatin, 10 mg/kg) was “without inducing any activity when administered alone”, the “active dose (antinociceptive activity)” value ([6]; oxaliplatin model, this work) was 10 mg/kg and the “onset of antinociceptive activity” value ([6]; oxaliplatin-treated mice, 10 mg/kg oral, cold plate test) was 30 min. The “extent of the antinociceptive effect at 30 mg/kg compared to 10 mg/kg” value [6, 12] was “without changing the extent of the antinociceptive effect”, the “onset of antinociceptive activity” value [6, 12] was 15 min and the “antinociceptive activity (licking latency, cold plate test)” value ([6]; oxaliplatin-treated mice, day 15, single oral 1 mg/kg) was “but not 1 or 3 mg/kg”. For the same compound, the “endurance time (number of falls per 30 seconds)” value [7, 13] was “did not modify the endurance time”, the EC50 [1] was 86 ± 10 µM and the Emax ([1]; read-out: maximal efficacy at rα7 nAChRs) was 196%. For the same compound, the “potentiation of ACh-evoked currents” value ([1]; rα7, 30 µM ACh, 100 µM compound) was ~ 100%, the “Potentiation nH” value ([1]; rα7, agonist ACh 30 µM) was roughly 2 and the IC50 ([8]; rα9α10, agonist ACh 10 µM) was 340 ± 21 µM. The IC50 ([8]; rα9α10, agonist ACh 100 µM) was 369 ± 21 µM, the inhibition at 300 µM [8, 14] was 40% and the “inhibitory activity at the CaV2.2 channel (in words)” value ([9]; CaV2.2 channel) was “minimal effect”. It also gave an inhibition at 300 µM ([9]; HEK-293T, read-out: inhibition of whole-cell Ba2+ currents, hCaV2.2, at 300 µM) of roughly 20%.
With `Cc1ccc(N(C)C(=O)/C=C/c2ccco2)cc1` [DM490, (E)-3-(furan-2-yl)-N-methyl-N-(p-tolyl)acrylamide] the “activity on oxaliplatin-treated animals (cold plate test)” value ([6]; 30 mg/kg oral, alone) was “without inducing any activity on oxaliplatin-treated animals”, the “pain threshold for cold stimuli” value [10] was “did not change the pain threshold” and the “pain threshold for heat stimuli” value [11] was “did not change the pain threshold”. The “endurance time (number of falls per 30 seconds)” value [7, 13] was “did not modify the endurance time”, the “endurance time (number of falls per 30 seconds)” value ([7]; repeated, 30 mg/kg daily for 7 days, day 8, P > .05 vs vehicle) was “did not modify the endurance time” and the IC50 [1] was 15.1 ± 1.8 µM. The inhibition at 10 µM ([1]; read-out: inhibition of ACh-evoked current amplitude) was roughly 40%, the “Inhibition nH” value ([1]; rα7, agonist ACh 30 µM) was less than 1.5 and the IC50 ([8]; rα9α10, agonist ACh 10 µM) was 41 ± 4 µM. The IC50 ([8]; rα9α10, agonist ACh 100 µM) was 36 ± 4 µM, the inhibition at 30 µM [8, 14] was roughly 45% and the “fold higher antagonist potency than that for DM497” value ([8]; α9α10 nAChR) was greater than 8 fold. The IC50 [9] was 93 ± 16 µM.
For `O=C(/C=C/c1ccco1)N1CCc2ccccc21` [DM489, (E)-3-(furan-2-yl)-1-(indolin-1-yl)prop-2-en-1-one], the LogBBB [2] is listed as 0.17 and the “active dose (antinociceptive activity)” value [3] is listed as 10 mg/kg.
